Bioassay records (PubChem BioAssay)
Rows were chosen to be rich in hits. Some 2.9% of all compounds tested hit in one or more screens of this group.
HIV Env fusion = blocks HIV Env-driven cell-cell fusion. inhibition, % at 12.3 µM. actives 1.1% (n = 360,000). HeLa-JRFL Env/CEM21 cell fusion, luciferase;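 active = mean replicate inhibition score of at least 50 and every replicate individually at or above 50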
GSIS activator = primary screen for activators of insulin secretion dependent on glucose, INS-1E cells, GLuc reporter luminescence | activation, % at 16.6 µM | actives 0.61% (n = 370,000) | INS-1E GLuc reporter insulin secretion, 2-3 h;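 active = lowest replicate activation of at least 40%, so every replicate reaches that level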
PAX8 reporter = lowers PAX8-driven luciferase in RMG-I cells. RMG-I TPO-luciferase reporter, SteadyGlo, 24 h. inhibition, % at 12.6 µM. actives 1.2% (n = 360,000);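 active = mean replicate inhibition at least 60% with every replicate also reaching 60%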;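 note: luciferase light reporting Pax8 driven TPO promoter activity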
dFosB activator = activators of mouse delta FosB homodimer | purified delta FosB, TAMRA-CDK5 oligo fluorescence polarization; percent of positive-control signal above neutral wells | actives 0.99% (n = 340,000) | activation, % at 25 µM | P13346;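 active = mean activation above about 17%, with every replicate also reaching it, limit read from the data, passing the limit was not always enough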
CDK5 inh = inhibitors of human CDK5/p35 kinase; Q00535+Q15078; actives 0.01% (n = 330,000); Recombinant CDK5/p35, ADP-Glo luminescence, 60 min; inhibition, % at 10 µM;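 active = highest replicate inhibition of at least 50% and at least 75% of replicates reaching 50%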
Target sequence (Q00535 whole entry, looked up): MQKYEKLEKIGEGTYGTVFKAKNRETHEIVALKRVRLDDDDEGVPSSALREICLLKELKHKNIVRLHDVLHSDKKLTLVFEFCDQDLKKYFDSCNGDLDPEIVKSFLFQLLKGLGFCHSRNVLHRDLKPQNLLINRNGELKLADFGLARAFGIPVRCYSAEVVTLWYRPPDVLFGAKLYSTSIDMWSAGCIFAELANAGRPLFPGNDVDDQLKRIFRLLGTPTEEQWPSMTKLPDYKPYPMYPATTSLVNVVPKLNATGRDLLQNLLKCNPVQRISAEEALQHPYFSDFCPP
Target sequence (Q15078 whole entry, looked up): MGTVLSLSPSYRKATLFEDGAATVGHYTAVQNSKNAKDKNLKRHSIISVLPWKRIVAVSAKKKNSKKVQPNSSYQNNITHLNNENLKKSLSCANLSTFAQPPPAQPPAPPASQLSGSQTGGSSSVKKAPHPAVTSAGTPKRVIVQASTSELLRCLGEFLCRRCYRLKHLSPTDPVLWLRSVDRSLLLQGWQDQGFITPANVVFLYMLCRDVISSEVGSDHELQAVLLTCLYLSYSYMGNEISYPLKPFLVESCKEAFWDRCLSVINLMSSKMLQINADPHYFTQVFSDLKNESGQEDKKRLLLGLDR
Cneo AK release = Cryptococcus neoformans lysis via adenylate kinase release. C. neoformans lysis, adenylate kinase release luminescence, 4 h; normalised: neutral wells 0, clomiphene wells 100. lysis activity, % at 15 µM. actives 0.2% (n = 360,000);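 active = mean lysis activity across replicates of at least 80%, whatever share of replicates individually reach that level; inactive = mean lysis activity below 80%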
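Material: C. neoformans cells; Schedule: 4 h static compound exposure, 37 °C, read 1 h post-reagent; Measured by: adenylate kinase release luminescence; Read-out: signal increase indicating cell lysis; Controls: Clomiphene as positive lysis control.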
Each line names hits and unclear results; the compound was inactive in the other large screens; ! = not active in a repeat; [ ] = dose if it differs, or a comment.

CC(C)[C@@H]1CC[C@@H](C)C[C@H]1OC[B-](F)(F)F	GSIS activator 69 (no result: dFosB activator, CDK5 inh, Cneo AK release)
CCCC#Cc1ccc([C@@H]2[C@H](CO)N3C(=O)CN(C(=O)CN4CCOCC4)C[C@@H]23)cc1	none (no result: HIV Env fusion, PAX8 reporter, dFosB activator, CDK5 inh, Cneo AK release)
COc1ccc(-c2ccc3c(c2)O[C@@H](CN(C)C)[C@@H](C)CN([C@H](C)CO)S3(=O)=O)cc1	none (no result: PAX8 reporter, dFosB activator, CDK5 inh)
COc1ccccc1C#Cc1ccc([C@H]2[C@@H](C#N)N(C(=O)C3CCC3)[C@H]2CO)cc1	PAX8 reporter 64 (no result: dFosB activator, CDK5 inh)
Cc1ccc(-c2n[nH]c(=S)n2/N=C/c2c(C)nn(-c3ccccc3)c2C)cc1	GSIS activator 203 (no result: Cneo AK release)
C[C@@H](C(=O)NCc1ccc(S(C)(=O)=O)cc1)[C@H]1C[C@]1(C)[C@H](NC(=O)OCc1ccccc1)c1ccccc1	HIV Env fusion 55 (no result: dFosB activator, CDK5 inh, Cneo AK release)
CCSc1nnc(N2C(=O)CC(c3ccsc3)C3=C2CC(C)(C)CC3=O)s1 (configuration not stated)	HIV Env fusion 58.3
O=C(Nc1ccccc1F)N1CCCCN2[C@@H](CO)[C@@H](c3ccc(/C=C/c4ccccc4)cc3)[C@@H]2C1	PAX8 reporter 76 (no result: HIV Env fusion, dFosB activator, CDK5 inh)
O=C(NC1CCCC1)N1CCCCN2[C@@H](CO)[C@@H](c3ccc(/C=C/c4ccccc4)cc3)[C@@H]2C1	PAX8 reporter 104 (no result: HIV Env fusion, dFosB activator, CDK5 inh)
COc1ccc(C(=O)Nc2nnc(-c3cccs3)s2)cc1	GSIS activator 72 (no result: HIV Env fusion, PAX8 reporter)
C[C@H](CO)N1C[C@H](C)[C@H](CN(C)C(=O)c2ccccc2)OCCCC[C@H](C)Oc2ccc(NC(=O)Cc3ccccc3)cc2C1=O	none (no result: dFosB activator, CDK5 inh)
O=C(COC(=O)c1ccc(F)cc1)NCc1ccc(F)cc1	none
COc1ccc(S(=O)(=O)N(C)C[C@H]2Oc3ccc(NC(=O)C4CCCCC4)cc3CC(=O)N([C@@H](C)CO)C[C@@H]2C)cc1	none (no result: dFosB activator, CDK5 inh)
CN(C(=O)c1ccc(NC(=O)Cc2cccc(NC(=O)C3CCCN(C(=O)CCc4ccccc4)C3)c2)cc1)C1CCCC1 (configuration not stated)	none
COc1ccc(Cl)cc1CC1(C)C(=O)Nc2ccc(-c3ccccc3OC)cc21 (configuration not stated)	HIV Env fusion 92.0 (no result: dFosB activator, CDK5 inh)
COc1ccc(C#Cc2ccc3c(c2)O[C@H](CN(C)C(C)=O)[C@@H](C)CN([C@H](C)CO)S3(=O)=O)cc1	none (no result: PAX8 reporter, dFosB activator, CDK5 inh)
Cc1ccc(Cn2c(SCC(=O)NCc3ccco3)nc3ccsc3c2=O)cc1	HIV Env fusion 71 (no result: PAX8 reporter)
Cc1ccccc1S(=O)(=O)N1C[C@@H]2N[C@H](C1)C2c1ccc(-c2cccc(C#N)c2)cc1 (some centres not stated)	PAX8 reporter 94! (no result: HIV Env fusion, dFosB activator, CDK5 inh, Cneo AK release)
O=C(Nc1nnc(-c2ccco2)s1)c1ccccc1	none (no result: PAX8 reporter)
C[C@@H]1CN([C@H](C)CO)C(=O)Cc2cc(NC(=O)NC3CCCCC3)ccc2O[C@H]1CN(C)C(=O)NC1CCCCC1	none (no result: PAX8 reporter, dFosB activator, CDK5 inh)
O=C(CCCCN1CCCCC1)c1ccccc1	none
CC1C=CC(C)C(C(=O)c2ccccc2)C1C(=O)c1ccccc1 (configuration not stated)	none (no result: GSIS activator, dFosB activator, CDK5 inh)
C=CCn1cnc2scc(-c3ccc(OC)cc3)c2c1=O	GSIS activator 61.4
O=C(CC1CC1)N[C@@H]1CC[C@@H](CCNS(=O)(=O)c2ccc(F)cc2)O[C@H]1CO	none (no result: dFosB activator, CDK5 inh)
CCc1ccc(-c2nnn(CCC(=O)OC)n2)cc1	HIV Env fusion 65 (no result: GSIS activator)
COc1ccc(S(=O)(=O)Nc2ccc3c(c2)C(=O)N([C@H](C)CO)C[C@H](C)[C@H](CN(C)C(=O)NC(C)C)O3)cc1	none (no result: PAX8 reporter, dFosB activator, CDK5 inh, Cneo AK release)
O=C(CCCN1C(=O)S/C(=C/C=C/c2ccccc2)C1=O)Nc1ccc(C(=O)O)cc1	none
O=C(N/N=C/c1ccncc1)c1sc2ccccc2c1Cl	none
C[C@@H]1CN([C@@H](C)CO)C(=O)c2cc(NC(=O)Nc3ccccc3)ccc2O[C@@H](C)CCCCO[C@H]1CN(C)C	none (no result: dFosB activator, CDK5 inh)
O=C(C[C@H]1CC[C@H]2[C@@H](COC[C@@H](O)CN2Cc2ccc3c(c2)OCO3)O1)Nc1ccc(-c2ccccc2)cc1	HIV Env fusion inconclusive, PAX8 reporter 87 (no result: dFosB activator, CDK5 inh)
COC(=O)[C@@]1(C)[C@H]2C(=O)N(Cc3ccccc3)C(=O)[C@H]2[C@H]2CN=C(SCc3ccc(Cl)cc3)N21	HIV Env fusion 79
CC(C1CC1)N(Cc1ccccc1)C(=S)Nc1cccc(C(F)(F)F)c1 (configuration not stated)	PAX8 reporter 118 (no result: HIV Env fusion)
C=CCN(c1ccccc1)S(=O)(=O)c1cccc(C(=O)NCC(c2ccc(OC)cc2)N2CCCCC2)c1 (configuration not stated)	dFosB activator inconclusive
Cc1cc(/C=N/Nc2ncnc(N)c2[N+](=O)[O-])c(C)n1-c1ccccc1	HIV Env fusion 55, PAX8 reporter 62
C=C1c2cccc(O)c2C(=O)C2C(=O)[C@]3(O)C(=O)C(C(N)=O)C(=O)[C@@H](N(C)C)[C@@H]3[C@@H](O)[C@H]12 (some centres not stated)	HIV Env fusion 60 (no result: GSIS activator)
CCS(=O)(=O)N1Cc2ccccc2CC1C(=O)Nc1nnc(SCc2c(Cl)cccc2Cl)s1 (configuration not stated)	PAX8 reporter 113 (no result: HIV Env fusion, GSIS activator)
COc1cccc(NC(=O)N(C)C[C@H]2OCc3ccccc3-c3c(n(C)c4ccccc34)C(=O)N([C@@H](C)CO)C[C@@H]2C)c1	HIV Env fusion 55[16.7 µM] (no result: dFosB activator, CDK5 inh)
CO[C@H](C(=O)N(C)C[C@H]1OCc2ccccc2-c2c(n(C)c3ccccc23)C(=O)N([C@@H](C)CO)C[C@H]1C)c1ccccc1	none (no result: dFosB activator, CDK5 inh)
CCCCCCCCCCCCCCCCn1cc[n+](C)c1	HIV Env fusion 128, GSIS activator 186, PAX8 reporter 99 (no result: Cneo AK release)
CC(C)CC1NC(=S)N(Cc2ccccc2)C1=O (configuration not stated)	PAX8 reporter 90
NC(=O)COC(=O)c1ccccc1Oc1ccccc1	GSIS activator 46.4 (no result: Cneo AK release)
C[C@H](CO)N1C[C@H](C)[C@H](CN(C)S(=O)(=O)c2ccccc2)Oc2ccc(NS(=O)(=O)c3ccc(F)cc3)cc2CC1=O	HIV Env fusion 58[16.7 µM] (no result: PAX8 reporter, dFosB activator, CDK5 inh)
CCC(=O)NCCCc1nc(-c2ccccc2)no1	none
COc1cc(OC)nc(Nc2nc(C(N)CCc3ccccc3)cs2)n1 (configuration not stated)	none (no result: dFosB activator, CDK5 inh)
O=C(NCC[C@@H]1CC[C@H](NC(=O)c2cccnc2)[C@@H](CO)O1)Nc1ccc(C(F)(F)F)cc1	none (no result: dFosB activator, CDK5 inh)
CCn1c(O)c(/C=N/N=C/c2ccc(OC)cc2)c2cc(C3=NNC(=O)CC3)ccc21	GSIS activator 65
COc1ccc(C(=O)NNC(=O)C(C)NC(=O)c2ccccc2NC(=O)c2ccco2)cc1 (configuration not stated)	none (no result: Cneo AK release)
N#C[C@H]1[C@@H](c2ccccc2)[C@@H](CO)N1C(=O)Cc1ccccc1	Cneo AK release 101 (no result: dFosB activator, CDK5 inh)
CC(NC(=O)c1ccc(OC2CCN(C(=O)c3cccnc3)CC2)cc1)C1CC1 (configuration not stated)	none
O=C(C[n+]1cc(-c2ccc(Cl)c(Cl)c2)n2c1CCC2)N1c2ccccc2Sc2ccccc21	none (no result: HIV Env fusion, Cneo AK release)
COc1ccc(C(C(=O)NC2CCCC2)N(C(=O)c2ccoc2C)c2ccc(C)cc2)cc1 (configuration not stated)	HIV Env fusion 90 (no result: PAX8 reporter)
